The text below walks through data of ChEMBL document CHEMBL1255352, “Polyclonal population structure of Streptococcus pneumoniae isolates in Spain carrying mef and mef plus erm(B)” (2008).

In experiment [1] the test system is Streptococcus pneumoniae. Kind of experiment: Antibacterial activity against mef-positive Streptococcus pneumoniae isolates assessed as resistance incidence by broth microdilution method. Format: functional. The method, boiled down:
(§1)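 Clinical isolates were tested by CLSI broth microdilution against penicillin G, cefotaxime, erythromycin, clindamycin, telithromycin, tetracycline and levofloxacin, incubated at 35°C in ambient air, with ATCC 49619 as the control in each run. Isolates were classed as resistant using CLSI breakpoints.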
On the technique in general: In broth dilution the organism is exposed to a series of concentrations in liquid medium.

Experiment [2] has as its system Streptococcus pneumoniae. Kind of experiment: Antibacterial activity against erm(B) and mef(E)-positive Streptococcus pneumoniae isolate Spain 6B by broth microdilution method. Format: functional. Put shortly: (§2)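 MICs by broth microdilution following CLSI guidelines, incubated at 35°C in ambient air. S. pneumoniae ATCC 49619 served as reference strain in each run. CLSI breakpoints applied. Isolates typed for mef(A)/mef(E) by PCR and by MLST.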

The subject of experiment [3] is Streptococcus pneumoniae. Kind of experiment: Antibacterial activity against mef and erm(B) positive Streptococcus pneumoniae isolates by broth microdilution method. Format: functional. Put shortly: (§3)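 Broth microdilution MICs per CLSI guidelines. Agents tested were penicillin G, cefotaxime, erythromycin, clindamycin, telithromycin, tetracycline and levofloxacin. Plates were incubated at 35°C in ambient air. S. pneumoniae ATCC 49619 served as the reference strain in each run.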

Experiment [4] has as its system Streptococcus pneumoniae. Nature of the experiment: Antibacterial activity against mef-positive Streptococcus pneumoniae isolates by broth microdilution method. Format: functional. The method, boiled down: as §3
The test system of experiment [5] is Streptococcus pneumoniae. Kind of experiment: Antibacterial activity against mef and erm(B) positive Streptococcus pneumoniae isolates assessed as resistance incidence by broth microdilution method. Format: functional. The method, boiled down:
as §1

In experiment [6] the test system is Streptococcus pneumoniae. Nature of the experiment: Antibacterial activity against erm(B) and mef(E)-positive Streptococcus pneumoniae isolate CC-6B by broth microdilution method.
For experiment [7], the system named is Streptococcus pneumoniae. Nature of the experiment: Antibacterial activity against mef(E)-positive Streptococcus pneumoniae isolate Spain 9V-3 by broth microdilution method. Format: functional. Put shortly: as §3
For experiment [8], the system named is Streptococcus pneumoniae. Kind of experiment: Antibacterial activity against erm(B) and mef(E)-positive Streptococcus pneumoniae isolate Sweden 15A-25 by broth microdilution method. Format: functional. The method, boiled down:
as §2

SMILES strings stand for the structures. Converted amounts (≈) assume the structure as drawn. Some results are limits rather than exact numbers.

For `CCC[C@@H]1C[C@@H](C(=O)N[C@@H]([C@H]2O[C@H](SC)[C@H](O)[C@@H](O)[C@H]2O)[C@H](C)Cl)N(C)C1` [CLINDAMYCIN], the Activity is 0% with Streptococcus pneumoniae [1] and 62.2% in the experiment with Streptococcus pneumoniae [5]. Moreover, the MIC (in general, the lowest concentration that inhibits growth of the organism) with Streptococcus pneumoniae [2] was no less than 64 µg/mL; in the experiment with Streptococcus pneumoniae [6], 32 µg/mL (≈ 75.3 µM); with Streptococcus pneumoniae [7], 0.03 µg/mL (≈ 0.0706 µM); in the experiment with Streptococcus pneumoniae [8], no less than 64 µg/mL. Moreover, the figures for the MIC50 in the experiment with Streptococcus pneumoniae [3] and with Streptococcus pneumoniae [4] were 64 µg/mL (≈ 151 µM) and 0.03 µg/mL (≈ 0.0706 µM), respectively. The figures for the MIC90 in the experiment with Streptococcus pneumoniae [3] and in the experiment on Streptococcus pneumoniae [4] were greater than 64 µg/mL and 0.25 µg/mL (≈ 0.588 µM), respectively.
Regarding `CC[C@H]1OC(=O)[C@H](C)C(=O)[C@H](C)[C@@H](O[C@@H]2O[C@H](C)C[C@H](N(C)C)[C@H]2O)[C@](C)(OC)C[C@@H](C)C(=O)[C@H](C)[C@H]2N(CCCCn3cnc(-c4cccnc4)c3)C(=O)O[C@]12C` [TELITHROMYCIN], the minimum inhibitory concentration (MIC) against Streptococcus pneumoniae [2] was 0.08 µg/mL (≈ 0.0985 µM); in the experiment on Streptococcus pneumoniae [6] it was less than 0.01 µg/mL; against Streptococcus pneumoniae [7], 0.05 µg/mL (≈ 0.0616 µM); against Streptococcus pneumoniae [8] it was 0.008 µg/mL (≈ 0.00985 µM). Besides, the MIC50 (in general, an inhibitory concentration at the 50% level, which refers to growth in some studies and to a panel of isolates in others) against Streptococcus pneumoniae [3] was 0.06 µg/mL (≈ 0.0739 µM); with Streptococcus pneumoniae [4] it was 0.12 µg/mL (≈ 0.148 µM). Besides, the results for the MIC90 in the experiment on Streptococcus pneumoniae [3] and in the experiment with Streptococcus pneumoniae [4] were 0.25 µg/mL (≈ 0.308 µM) and 0.5 µg/mL (≈ 0.616 µM), respectively.
Regarding `CC1(C)S[C@@H]2[C@H](NC(=O)Cc3ccccc3)C(=O)N2[C@H]1C(=O)O` [PENICILLIN G], the Activity with Streptococcus pneumoniae [1] stood at 35.5%; with Streptococcus pneumoniae [5], 46.7%. In addition, the minimal inhibitory concentration (MIC) was 4 µg/mL (≈ 12 µM) against Streptococcus pneumoniae [2], 0.12 µg/mL (≈ 0.359 µM) with Streptococcus pneumoniae [6], 0.12 µg/mL (≈ 0.359 µM) with Streptococcus pneumoniae [7] and 0.12 µg/mL (≈ 0.359 µM) in the experiment with Streptococcus pneumoniae [8]. Also, the MIC50 with Streptococcus pneumoniae [3] was found to be 1 µg/mL (≈ 2.99 µM); against Streptococcus pneumoniae [4], 0.03 µg/mL (≈ 0.0897 µM). Also, the MIC90 – broadly, an inhibitory concentration at the 90% level, which refers to growth in some studies and to a panel of isolates in others – was found to be 4 µg/mL (≈ 12 µM) against Streptococcus pneumoniae [3] and 1 µg/mL (≈ 2.99 µM) with Streptococcus pneumoniae [4].
Consider `CC[C@H]1OC(=O)[C@H](C)[C@@H](O[C@H]2C[C@@](C)(OC)[C@@H](O)[C@H](C)O2)[C@H](C)[C@@H](O[C@@H]2O[C@H](C)C[C@H](N(C)C)[C@H]2O)[C@](C)(O)C[C@@H](C)C(=O)[C@H](C)[C@@H](O)[C@]1(C)O` [ERYTHROMYCIN], for which the minimal inhibitory concentration (MIC) was no less than 64 µg/mL against Streptococcus pneumoniae [2], 32 µg/mL (≈ 43.6 µM) with Streptococcus pneumoniae [6], 0.5 µg/mL (≈ 0.681 µM) in the experiment on Streptococcus pneumoniae [7] and no less than 64 µg/mL against Streptococcus pneumoniae [8]. In addition, the MIC50 against Streptococcus pneumoniae [3] was 64 µg/mL (≈ 87.2 µM); in the experiment with Streptococcus pneumoniae [4], 4 µg/mL (≈ 5.45 µM). The MIC90 against Streptococcus pneumoniae [3] was greater than 64 µg/mL; in the experiment on Streptococcus pneumoniae [4], 16 µg/mL (≈ 21.8 µM).
For `C[C@H]1COc2c(N3CCN(C)CC3)c(F)cc3c(=O)c(C(=O)O)cn1c23.C[C@H]1COc2c(N3CCN(C)CC3)c(F)cc3c(=O)c(C(=O)O)cn1c23.O` [LEVOFLOXACIN], the MIC50 in the experiment on Streptococcus pneumoniae [3] and with Streptococcus pneumoniae [4] was 1 µg/mL each time. In addition, the MIC90 with Streptococcus pneumoniae [3] and against Streptococcus pneumoniae [4] was 1 µg/mL each time.
Consider `CO/N=C(\C(=O)N[C@@H]1C(=O)N2C(C(=O)O)=C(COC(C)=O)CS[C@H]12)c1csc(N)n1` [CEFOTAXIME], for which the figures for the Activity in the experiment with Streptococcus pneumoniae [1] and in the experiment with Streptococcus pneumoniae [5] were 17.7% and 4.4%, respectively. The MIC in the experiment with Streptococcus pneumoniae [2] worked out at 1 µg/mL (≈ 2.2 µM); against Streptococcus pneumoniae [6] it was 0.12 µg/mL (≈ 0.263 µM); in the experiment with Streptococcus pneumoniae [7] it was 0.06 µg/mL (≈ 0.132 µM); in the experiment with Streptococcus pneumoniae [8] it was 0.06 µg/mL (≈ 0.132 µM). The MIC50 was 0.5 µg/mL (≈ 1.1 µM) against Streptococcus pneumoniae [3] and 0.01 µg/mL (≈ 0.022 µM) in the experiment with Streptococcus pneumoniae [4]. In addition, the MIC90 against Streptococcus pneumoniae [3] amounted to 2 µg/mL (≈ 4.39 µM); against Streptococcus pneumoniae [4], 0.25 µg/mL (≈ 0.549 µM).
Take `CN(C)[C@@H]1C(O)=C(C(N)=O)C(=O)[C@@]2(O)C(O)=C3C(=O)c4c(O)cccc4[C@@](C)(O)[C@H]3C[C@@H]12` [TETRACYCLINE]: the Activity is given as 13.3% in the experiment on Streptococcus pneumoniae [1] and 55.5% in the experiment on Streptococcus pneumoniae [5]. Further, the minimal inhibitory concentration (MIC) was no less than 64 µg/mL against Streptococcus pneumoniae [2], 4 µg/mL (≈ 9 µM) in the experiment with Streptococcus pneumoniae [6], 0.5 µg/mL (≈ 1.13 µM) in the experiment with Streptococcus pneumoniae [7] and no less than 64 µg/mL in the experiment with Streptococcus pneumoniae [8]. Besides, the MIC50 against Streptococcus pneumoniae [3] amounted to 16 µg/mL (≈ 36 µM); against Streptococcus pneumoniae [4] it was 1 µg/mL (≈ 2.25 µM). The MIC90 against Streptococcus pneumoniae [3] was greater than 32 µg/mL; in the experiment on Streptococcus pneumoniae [4], 4 µg/mL (≈ 9 µM).
